1 compound from ChEMBL document CHEMBL5661979, “Pharmacological inhibition of BMK1 suppresses tumor growth through promyelocytic leukemia protein” (Cancer Cell, 2010) can be followed below.

A value given as a limit tells only on which side of the number the result lay.

For one series, the target named is SRSF protein kinase 1 (Homo sapiens, UniProt Q96SB4). Nature of the series: Inhibition of SRPK1 in human HeLa cells lysate pre incubated for 15 mins followed by ATP acyl phosphate probe addition and measured after 10 mins by LC-MS/MS analysis. The class given is subcellular.
In series [1] the target is MAP/microtubule affinity-regulating kinase 3 (Homo sapiens, UniProt P27448). Briefly: Inhibition of MARK3 in human HeLa cells lysate at 50 uM pre incubated for 15 mins followed by ADP acyl phosphate probe addition and measured after 10 mins by LC-MS/MS analysis relative to control. The class given is subcellular. The note with it: time 25.0 min.
Sequence of MAP/microtubule affinity-regulating kinase 3 (P27448 whole entry, looked up): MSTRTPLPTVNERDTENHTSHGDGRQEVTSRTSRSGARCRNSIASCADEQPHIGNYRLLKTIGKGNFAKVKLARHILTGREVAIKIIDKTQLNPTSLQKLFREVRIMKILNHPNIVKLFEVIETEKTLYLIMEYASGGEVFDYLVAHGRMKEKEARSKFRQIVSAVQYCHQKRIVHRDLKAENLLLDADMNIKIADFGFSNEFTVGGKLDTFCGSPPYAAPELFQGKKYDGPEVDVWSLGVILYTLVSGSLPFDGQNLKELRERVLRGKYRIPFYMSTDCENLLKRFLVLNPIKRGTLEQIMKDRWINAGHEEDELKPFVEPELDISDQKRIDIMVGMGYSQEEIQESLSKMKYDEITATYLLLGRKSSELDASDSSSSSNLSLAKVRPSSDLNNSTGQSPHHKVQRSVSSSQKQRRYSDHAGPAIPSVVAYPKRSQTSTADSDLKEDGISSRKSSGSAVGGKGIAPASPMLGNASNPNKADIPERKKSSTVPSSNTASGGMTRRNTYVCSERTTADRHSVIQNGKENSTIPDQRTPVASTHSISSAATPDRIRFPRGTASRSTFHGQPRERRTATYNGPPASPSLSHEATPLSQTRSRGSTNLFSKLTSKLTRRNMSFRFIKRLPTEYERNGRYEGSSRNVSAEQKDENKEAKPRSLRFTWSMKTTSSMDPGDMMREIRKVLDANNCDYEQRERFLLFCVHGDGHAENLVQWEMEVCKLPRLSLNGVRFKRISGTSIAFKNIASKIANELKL
Series [2] concerns the target T1, Serine/threonine-protein kinase Nek9 (Homo sapiens) (UniProt Q8TD19).
T1 sequence (whole entry): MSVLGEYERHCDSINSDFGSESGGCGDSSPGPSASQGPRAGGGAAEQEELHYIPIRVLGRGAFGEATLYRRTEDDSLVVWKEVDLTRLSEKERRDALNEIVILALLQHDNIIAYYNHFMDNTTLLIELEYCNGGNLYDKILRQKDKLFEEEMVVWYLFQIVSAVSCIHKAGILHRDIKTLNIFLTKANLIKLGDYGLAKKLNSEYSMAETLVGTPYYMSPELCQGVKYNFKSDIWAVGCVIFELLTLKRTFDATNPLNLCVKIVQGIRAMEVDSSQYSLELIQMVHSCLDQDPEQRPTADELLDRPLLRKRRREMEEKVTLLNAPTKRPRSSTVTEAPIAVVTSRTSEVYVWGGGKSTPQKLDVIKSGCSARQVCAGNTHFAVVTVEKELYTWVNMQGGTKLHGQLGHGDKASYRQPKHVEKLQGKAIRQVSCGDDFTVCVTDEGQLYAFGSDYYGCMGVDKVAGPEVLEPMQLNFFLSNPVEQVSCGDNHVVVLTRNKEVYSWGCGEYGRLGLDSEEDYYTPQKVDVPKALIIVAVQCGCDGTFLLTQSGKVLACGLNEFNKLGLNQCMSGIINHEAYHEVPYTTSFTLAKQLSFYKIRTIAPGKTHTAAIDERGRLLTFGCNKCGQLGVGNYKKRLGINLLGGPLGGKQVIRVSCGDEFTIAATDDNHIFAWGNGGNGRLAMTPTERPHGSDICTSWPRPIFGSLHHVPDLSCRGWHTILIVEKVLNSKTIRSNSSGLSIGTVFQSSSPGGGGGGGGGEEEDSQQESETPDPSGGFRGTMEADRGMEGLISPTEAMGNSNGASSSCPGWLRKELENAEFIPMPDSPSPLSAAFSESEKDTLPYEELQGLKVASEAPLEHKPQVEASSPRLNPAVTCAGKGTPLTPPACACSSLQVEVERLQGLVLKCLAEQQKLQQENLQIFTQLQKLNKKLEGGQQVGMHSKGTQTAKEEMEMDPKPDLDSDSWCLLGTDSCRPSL
Briefly: Inhibition of NEK9 in human HeLa cells lysate at 10 uM pre incubated for 15 mins followed by ADP acyl phosphate probe addition and measured after 10 mins by LC-MS/MS analysis relative to control. The class given is subcellular. The conditions noted are these: time 25.0 min.

Series [3] addresses Tyrosine-protein kinase receptor UFO (Homo sapiens, UniProt P30530). Nature of the series: Inhibition of AXL in human HeLa cells lysate pre incubated for 15 mins followed by ADP acyl phosphate probe addition and measured after 10 mins by LC-MS/MS analysis. It counts as subcellular. Put shortly: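 KiNativ-type profiling in HeLa lysate (5 mg/mL total protein). Lysate preincubated 15 min with inhibitor at 50, 10, 2, 0.8 or 0 μM, then ATP or ADP acylphosphate probe added (5 μM final) for 10 min. Reaction stopped with urea and analysed by targeted MS, using up to four fragment ions per kinase peptide-probe conjugate. % inhibition calculated against untreated lysate. Duplicate reactions.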

Series [4] concerns the target EKC/KEOPS complex subunit TP53RK (Homo sapiens, UniProt Q96S44). Briefly: Inhibition of PRPK in human HeLa cells lysate pre incubated for 15 mins followed by ATP acyl phosphate probe addition and measured after 10 mins by LC-MS/MS analysis. The class given is subcellular.
The target of series [5] is DNA-dependent protein kinase catalytic subunit (Homo sapiens, UniProt P78527). Nature of the series: Inhibition of PRKDC in human HeLa cells lysate at 50 uM pre incubated for 15 mins followed by ATP acyl phosphate probe addition and measured after 10 mins by LC-MS/MS analysis relative to control. It counts as subcellular. The conditions noted are these: time 25.0 min.

Series [6] addresses Mitogen-activated protein kinase kinase kinase 1 (Homo sapiens, UniProt Q13233). Nature of the series: Inhibition of MAP3K1 in human HeLa cells lysate at 10 uM pre incubated for 15 mins followed by ADP acyl phosphate probe addition and measured after 10 mins by LC-MS/MS analysis relative to control. The conditions noted are these: time 25.0 min. It counts as subcellular.
Series [7] addresses Mitogen-activated protein kinase 14 (Homo sapiens, UniProt Q16539). Nature of the series: Inhibition of P38alpha interaction site in human HeLa cells lysate at 2 uM pre incubated for 15 mins followed by ATP acyl phosphate probe addition and measured after 10 mins by LC-MS/MS analysis relative to control. The class given is subcellular. The note with it: time 25.0 min.
In series [8] the target is Protein kinase C theta type (Homo sapiens, UniProt Q04759). Nature of the series: Inhibition of PKCtheta in human HeLa cells lysate at 50 uM pre incubated for 15 mins followed by ATP acyl phosphate probe addition and measured after 10 mins by LC-MS/MS analysis relative to control. It counts as subcellular. The note with it: time 25.0 min.
Sequence of Protein kinase C theta type (Q04759 whole entry, looked up): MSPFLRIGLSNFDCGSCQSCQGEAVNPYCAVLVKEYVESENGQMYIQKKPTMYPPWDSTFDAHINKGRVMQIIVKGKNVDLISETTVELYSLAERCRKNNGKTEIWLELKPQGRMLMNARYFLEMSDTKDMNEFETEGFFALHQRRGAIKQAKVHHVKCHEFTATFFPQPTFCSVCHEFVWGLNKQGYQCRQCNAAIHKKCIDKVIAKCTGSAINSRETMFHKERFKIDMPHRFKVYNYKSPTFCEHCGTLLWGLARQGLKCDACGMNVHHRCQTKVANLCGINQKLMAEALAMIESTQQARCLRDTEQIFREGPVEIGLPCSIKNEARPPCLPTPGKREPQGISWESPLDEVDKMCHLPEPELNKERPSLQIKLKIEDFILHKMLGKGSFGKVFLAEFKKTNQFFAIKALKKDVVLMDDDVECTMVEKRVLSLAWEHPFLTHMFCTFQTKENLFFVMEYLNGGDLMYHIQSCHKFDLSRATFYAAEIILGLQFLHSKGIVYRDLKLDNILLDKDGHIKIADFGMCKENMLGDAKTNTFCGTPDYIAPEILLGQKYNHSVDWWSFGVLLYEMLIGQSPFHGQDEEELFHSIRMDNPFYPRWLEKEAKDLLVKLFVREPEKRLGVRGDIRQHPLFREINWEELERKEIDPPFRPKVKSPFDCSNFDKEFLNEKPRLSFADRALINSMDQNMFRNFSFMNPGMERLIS
For series [9], the target named is T2, Cyclin-dependent kinase 10 (Homo sapiens, UniProt Q15131). Briefly: Inhibition of CDK10 in human HeLa cells lysate at 2 uM pre incubated for 15 mins followed by ATP acyl phosphate probe addition and measured after 10 mins by LC-MS/MS analysis relative to control. It counts as subcellular. The conditions noted are these: time 25.0 min. The essentials:
(§1)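 KiNativ profiling in HeLa lysate (5 mg/mL total protein). Lysate incubated 15 min with inhibitor at 50, 10, 2, 0.8 or 0 μM. ATP or ADP acylphosphate probe then added (5 μM final) and reacted 10 min. Reaction stopped with urea and analysed by targeted MS, using up to four fragment ions per kinase peptide-probe conjugate. % inhibition taken against untreated lysate. Run in duplicate.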

Series [10] has as its target Ribosomal protein S6 kinase alpha-5 (Homo sapiens, UniProt O75582). Briefly: Inhibition of MSK1 domain 1 K1 site in human HeLa cells lysate at 2 uM pre incubated for 15 mins followed by ADP acyl phosphate probe addition and measured after 10 mins by LC-MS/MS analysis relative to control. The class given is subcellular. The note with it: time 25.0 min.
Series [11] is described as follows: Inhibition of PRKX/PRKY in human HeLa cells lysate pre incubated for 15 mins followed by ADP acyl phosphate probe addition and measured after 10 mins by LC-MS/MS analysis. It counts as subcellular.
The target of series [12] is Cyclin-dependent kinase 2 (Homo sapiens, UniProt P24941). Nature of the series: Inhibition of CDK2 K1 site in human HeLa cells lysate at 10 uM pre incubated for 15 mins followed by ATP acyl phosphate probe addition and measured after 10 mins by LC-MS/MS analysis relative to control. The class given is subcellular. The note with it: time 25.0 min. The essentials:
as §1

Series [13] deals with T2, Cyclin-dependent kinase 10. Nature of the series: Inhibition of CDK10 in human HeLa cells lysate at 10 uM pre incubated for 15 mins followed by ATP acyl phosphate probe addition and measured after 10 mins by LC-MS/MS analysis relative to control. The class given is subcellular. The note with it: time 25.0 min. Put shortly: as §1
The nature of series [14]: Toxicity in C57Bl/6 mouse assessed as body weight at 50 mg/kg, ip for 14 days (reference value: 0.2 to 0.208 kg). The note with it: in vivo, 336 h, time 14 day. It counts as organism-based.
Series [15] concerns the target Phosphatidylinositol 4-phosphate 3-kinase C2 domain-containing subunit beta (Homo sapiens, UniProt O00750). Briefly: Inhibition of PIK3C2B in human HeLa cells lysate pre incubated for 15 mins followed by ATP acyl phosphate probe addition and measured after 10 mins by LC-MS/MS analysis. The class given is subcellular.

T2 sequence (Q15131 whole entry, the tested form may be a part): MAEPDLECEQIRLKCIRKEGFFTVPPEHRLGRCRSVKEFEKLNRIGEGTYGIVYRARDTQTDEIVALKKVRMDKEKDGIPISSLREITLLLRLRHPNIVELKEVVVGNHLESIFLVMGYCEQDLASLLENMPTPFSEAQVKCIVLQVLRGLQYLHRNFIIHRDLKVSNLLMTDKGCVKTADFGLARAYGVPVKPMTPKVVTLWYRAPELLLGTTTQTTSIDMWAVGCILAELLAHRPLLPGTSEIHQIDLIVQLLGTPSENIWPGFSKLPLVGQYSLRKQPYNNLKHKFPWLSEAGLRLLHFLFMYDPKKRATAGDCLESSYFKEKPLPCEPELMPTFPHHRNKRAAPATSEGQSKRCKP
Sequence of Tyrosine-protein kinase receptor UFO (P30530 whole entry, the tested form may be a part): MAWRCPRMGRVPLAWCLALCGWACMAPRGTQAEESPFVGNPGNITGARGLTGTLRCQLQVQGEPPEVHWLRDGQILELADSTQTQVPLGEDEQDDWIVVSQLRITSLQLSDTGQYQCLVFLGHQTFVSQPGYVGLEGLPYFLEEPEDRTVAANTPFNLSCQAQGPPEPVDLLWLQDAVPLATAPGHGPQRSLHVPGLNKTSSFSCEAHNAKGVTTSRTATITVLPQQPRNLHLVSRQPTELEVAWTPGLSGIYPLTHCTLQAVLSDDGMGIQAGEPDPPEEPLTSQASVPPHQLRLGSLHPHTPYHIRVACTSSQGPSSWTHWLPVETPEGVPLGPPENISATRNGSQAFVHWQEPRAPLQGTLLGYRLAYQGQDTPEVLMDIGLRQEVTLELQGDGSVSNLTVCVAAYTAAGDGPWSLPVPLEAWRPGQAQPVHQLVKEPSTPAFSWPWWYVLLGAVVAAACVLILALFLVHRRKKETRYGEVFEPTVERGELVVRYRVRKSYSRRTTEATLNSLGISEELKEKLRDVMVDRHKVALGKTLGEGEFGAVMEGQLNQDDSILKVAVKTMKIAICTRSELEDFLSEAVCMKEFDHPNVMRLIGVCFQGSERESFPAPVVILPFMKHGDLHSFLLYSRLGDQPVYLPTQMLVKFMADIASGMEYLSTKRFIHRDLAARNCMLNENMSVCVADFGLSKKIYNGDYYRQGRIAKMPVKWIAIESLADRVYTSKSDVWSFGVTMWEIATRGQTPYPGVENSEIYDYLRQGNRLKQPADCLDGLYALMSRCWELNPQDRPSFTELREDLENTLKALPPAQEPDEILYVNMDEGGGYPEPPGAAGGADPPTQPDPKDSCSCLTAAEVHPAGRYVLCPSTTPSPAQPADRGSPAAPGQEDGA
Sequence of EKC/KEOPS complex subunit TP53RK (Q96S44 whole entry, one chain of several): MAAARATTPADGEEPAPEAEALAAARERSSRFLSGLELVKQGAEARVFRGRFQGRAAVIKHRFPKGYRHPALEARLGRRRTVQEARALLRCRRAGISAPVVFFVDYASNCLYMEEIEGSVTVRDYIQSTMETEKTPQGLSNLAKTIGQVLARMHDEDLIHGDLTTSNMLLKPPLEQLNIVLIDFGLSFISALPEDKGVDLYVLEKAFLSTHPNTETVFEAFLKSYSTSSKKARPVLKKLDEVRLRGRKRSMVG
Sequence of Phosphatidylinositol 4-phosphate 3-kinase C2 domain-containing subunit beta (O00750 whole entry, the tested form may be a part): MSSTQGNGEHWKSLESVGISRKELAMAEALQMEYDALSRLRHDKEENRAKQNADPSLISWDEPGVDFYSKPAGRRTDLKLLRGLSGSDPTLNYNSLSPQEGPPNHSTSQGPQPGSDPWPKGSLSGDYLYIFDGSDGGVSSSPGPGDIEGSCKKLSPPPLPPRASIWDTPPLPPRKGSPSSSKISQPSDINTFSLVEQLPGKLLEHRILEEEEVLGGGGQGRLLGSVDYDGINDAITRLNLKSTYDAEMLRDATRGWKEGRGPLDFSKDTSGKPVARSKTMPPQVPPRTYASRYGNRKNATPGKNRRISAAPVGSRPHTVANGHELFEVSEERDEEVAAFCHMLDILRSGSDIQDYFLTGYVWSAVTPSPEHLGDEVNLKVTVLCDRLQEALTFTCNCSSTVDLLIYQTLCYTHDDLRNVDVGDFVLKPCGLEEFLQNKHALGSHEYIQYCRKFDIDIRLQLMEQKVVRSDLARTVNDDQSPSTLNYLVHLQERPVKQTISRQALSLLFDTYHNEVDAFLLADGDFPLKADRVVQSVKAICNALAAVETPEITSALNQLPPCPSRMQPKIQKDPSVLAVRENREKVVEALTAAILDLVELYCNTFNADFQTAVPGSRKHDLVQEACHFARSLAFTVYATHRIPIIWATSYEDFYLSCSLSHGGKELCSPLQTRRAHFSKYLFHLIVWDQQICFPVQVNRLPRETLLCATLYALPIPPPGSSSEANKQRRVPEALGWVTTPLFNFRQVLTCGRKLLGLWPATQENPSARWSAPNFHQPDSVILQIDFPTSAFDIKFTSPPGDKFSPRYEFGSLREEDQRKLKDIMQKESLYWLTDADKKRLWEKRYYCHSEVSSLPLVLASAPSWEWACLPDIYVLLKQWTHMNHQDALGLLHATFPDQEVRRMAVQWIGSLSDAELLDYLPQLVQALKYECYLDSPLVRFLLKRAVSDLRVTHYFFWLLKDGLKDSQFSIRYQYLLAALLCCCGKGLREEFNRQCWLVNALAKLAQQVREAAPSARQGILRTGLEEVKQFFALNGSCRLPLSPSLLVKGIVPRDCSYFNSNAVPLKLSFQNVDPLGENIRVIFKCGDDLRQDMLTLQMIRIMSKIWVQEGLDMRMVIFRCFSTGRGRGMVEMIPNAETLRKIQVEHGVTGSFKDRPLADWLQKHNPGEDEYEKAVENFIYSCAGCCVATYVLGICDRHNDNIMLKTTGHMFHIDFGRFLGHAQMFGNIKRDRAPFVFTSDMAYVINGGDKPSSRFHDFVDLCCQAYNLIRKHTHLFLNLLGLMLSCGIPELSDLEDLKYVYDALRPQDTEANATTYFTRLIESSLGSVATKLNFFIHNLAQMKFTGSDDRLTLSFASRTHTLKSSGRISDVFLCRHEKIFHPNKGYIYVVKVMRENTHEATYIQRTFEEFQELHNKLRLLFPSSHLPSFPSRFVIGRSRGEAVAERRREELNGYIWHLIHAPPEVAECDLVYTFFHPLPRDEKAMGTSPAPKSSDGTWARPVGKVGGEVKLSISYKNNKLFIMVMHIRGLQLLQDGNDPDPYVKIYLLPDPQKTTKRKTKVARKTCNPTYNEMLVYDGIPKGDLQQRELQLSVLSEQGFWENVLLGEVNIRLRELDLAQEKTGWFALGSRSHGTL
Sequence of Mitogen-activated protein kinase 14 (Q16539 whole entry): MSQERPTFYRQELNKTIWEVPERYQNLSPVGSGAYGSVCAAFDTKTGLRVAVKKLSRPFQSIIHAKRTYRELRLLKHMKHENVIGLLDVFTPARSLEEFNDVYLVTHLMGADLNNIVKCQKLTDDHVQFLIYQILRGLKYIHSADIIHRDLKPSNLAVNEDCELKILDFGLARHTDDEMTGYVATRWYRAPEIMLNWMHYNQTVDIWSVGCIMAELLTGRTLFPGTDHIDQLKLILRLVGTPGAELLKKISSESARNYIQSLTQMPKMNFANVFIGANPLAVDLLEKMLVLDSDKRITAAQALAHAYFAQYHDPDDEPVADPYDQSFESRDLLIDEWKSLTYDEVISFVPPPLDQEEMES

Broadly, the IC50 is the concentration needed to halve the response being measured. One may read the inhibition as the change of the read-out against control, counted positive when it falls. Regarding `CCOc1cc(N2CCC(O)CC2)ccc1Nc1ncc2c(n1)N(C)c1ccccc1C(=O)N2C`, the IC50 (at SRSF protein kinase 1; in [3]; in series [4]; in series [11]; in series [15]) was more than 50 µM in each case. Also, the inhibition in [1] is -3.3%; in series [2], 4.3%; in series [5], -3.7%; in series [6], 15.9%; in series [7], -9.5%; in series [8], 1.8%. Also, the inhibition was 3.7% in series [9], 28% in series [10], -9.1% in series [12] and -3.2% in [13]. Moreover, the Activity in series [14] worked out at 0.02 kg.
